# An excerpt weighted towards active compounds, which were near 4.1% of everything screened.
# FLuc act counter: firefly luciferase counter-screen for stimulation assays; P08659; ATPlite luciferase biochemical, luminescence, 10 min; 0 = ATP-free wells, 1 = DMSO control; activation factor at 10 µM; 200,000 tested, under 10 active;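 active means luciferase activation factor, scaled between plate controls, of at least 2 with compound at 10 µM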
# Target sequence (P08659 whole entry, looked up): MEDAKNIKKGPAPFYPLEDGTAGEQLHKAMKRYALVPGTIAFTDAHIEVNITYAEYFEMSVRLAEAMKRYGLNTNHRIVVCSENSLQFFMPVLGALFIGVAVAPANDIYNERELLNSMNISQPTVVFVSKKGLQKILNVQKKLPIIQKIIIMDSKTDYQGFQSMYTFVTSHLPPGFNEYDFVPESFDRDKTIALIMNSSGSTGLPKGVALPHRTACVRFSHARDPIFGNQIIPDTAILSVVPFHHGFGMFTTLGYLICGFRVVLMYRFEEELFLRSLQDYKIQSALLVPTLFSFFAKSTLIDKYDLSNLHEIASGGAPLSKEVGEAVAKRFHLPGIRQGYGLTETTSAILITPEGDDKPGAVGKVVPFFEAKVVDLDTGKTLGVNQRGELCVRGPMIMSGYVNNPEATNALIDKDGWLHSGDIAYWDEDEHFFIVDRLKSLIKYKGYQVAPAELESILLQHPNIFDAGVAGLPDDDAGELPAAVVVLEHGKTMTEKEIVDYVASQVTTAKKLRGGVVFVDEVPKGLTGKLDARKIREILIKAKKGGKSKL
#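 assay system = Luciferase/luciferin detection reagent, cell-free biochemical luciferase assay | also added = ATP substrate | times = 10 min post-reagent at room temperature | measured by = luminescence from luciferase reaction | measure = luciferase activation, seen as luminescence increase over controls | benchmarks = low control with PBS replacing ATP, high control enzyme plus ATP without compound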
# NF-kB neuron act: compounds increasing NF-kB expression in human neuronal cells. NF-kB reporter expression; active compounds read high. 1.6% of 190,000 active. fold change at 12.5 µM; in the data active means fold change above about 3.3
# STAT1 act: increases IFN-gamma driven STAT1 reporter signal. AID 932. activation (% of control), % at 5.5 µM. NIH 3T3 STAT1-luciferase reporter, luminescence; 100% = IFN-gamma alone, no compound. 2.6% of 200,000 active;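 active means activation above the screen-wide mean activation plus 3 SD, cut at about 130% in these data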;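 further: raw ratio to IFN-gamma control signal so 100% means no change and 0% no light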
# APP 5'UTR act: activates APP 5'UTR luciferase reporter. SH-SY5Y APP 5'UTR luciferase reporter, luminescence; zero percent = DMSO vehicle wells. 1% of 190,000 active. activation, % at 2 µM;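 active means activation above a set limit, based on mean plus 3 SD of controls, cut at about 140% in these data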
# FLuc inhib CS: inhibits firefly luciferase, flagging false hits in luciferase inhibition screens; inhibition, % at 10 µM; AID 1006; 1.5% of 200,000 active; ATPLite firefly luciferase biochemical luminescence, 10 min;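 active means inhibition above about 50% when tested at 10 µM, limit read from the data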
# The depositor's hits bear a star; . = no result shown.
SMILES,FLuc act counter,NF-kB neuron act,STAT1 act,APP 5'UTR act,FLuc inhib CS
CCCOc1ccc(-c2cn3ccccc3n2)cc1[N+](=O)[O-],0.2,4.13*,120.1,142.2*,77.5*
Cc1cc(N/N=C/c2ccccc2O)nc(-c2ccccc2O)n1,0.4,0.97,94.8,-36.2,60.9*
CCC(=O)OCn1nnc2ccccc2c1=O,1,1.29,96.8,9.1,0.2
CC(C)(C)NC(=O)C(c1ccncc1)N(Cc1ccc(F)cc1)C(=O)c1ccc(-c2ccccc2)[nH]1 (stereo not drawn),1,0.75,105.8,13.9,-3.4
Cn1nnc(NC(=O)c2ccc(C(C)(C)C)cc2)n1,0.2,1.99,103.2,78.4,79.8*
CN(C)/C=N/c1sc2c(c1C(N)=O)CCCC2,1,1.4,119.6,7.4,-4.3
CCn1cc(S(=O)(=O)c2ccc(C)cc2)[nH]c1=O,1.1,1.03,98.4,7.8,-7.8
COc1ccc(Cl)cc1C(=O)Nc1ccc2c(c1)OCO2,0.6,1.25,134.7*,39.1,37.8
CCC(OC(=O)c1nsc(Cl)c1Cl)C(=O)NCCOC (stereo not drawn),1,0.94,102.6,15.6,-4.0
Cc1ccccc1-c1nc2cc(N)ccc2o1,0.4,3.95*,141.3*,63.4,55.2*
Cc1ccc(NC(=O)Cn2cccc2)c(Br)c1,1,1.73,108.1,-1.9,0.0
C=CCn1c(C)cc(C(=O)Cn2ncc(Cl)c(Cl)c2=O)c1C,0.8,0.65,83.8,-86.7,23.6
O=C(OCC(=O)c1cccs1)c1ccccc1,0.5,5.46*,140.2*,54.0,50.0*
COC(=O)Cn1c(O)c(N=NC(=O)c2ccc3c(c2)OCO3)c2ccccc21,0.2,1.69,97.3,18.2,75.6*
Cc1ncoc1C(=O)Nc1ncc([N+](=O)[O-])s1,0.8,2.44,142.0*,78.2,19.1
O=C(/C=C/c1ccco1)NCc1ccc2c(c1)OCO2,1,1.09,96.3,8.6,0.4
CCCCc1ccc(NC(=S)NCCc2ccc(F)cc2)cc1,1,2.01,101.0,-0.9,-3.9
CCS(=O)(=O)N1CCN(c2ccc([N+](=O)[O-])c(NCc3cccnc3)c2)CC1,1.1,0.96,101.1,14.5,-8.2
C/C(=N\NC(=O)c1ccc(Cl)cc1)c1cccc(NC(=O)c2cccnc2)c1,0.4,1.05,103.1,-7.3,63.2*
CS(=O)(=O)N1CCc2cc(NC(=O)c3ccc(Cl)cc3Cl)ccc21,1,1.37,129.4*,-3.1,0.3
CCOC(=O)c1ccc(COC(=O)CNS(=O)(=O)c2ccccc2)cc1,1,1.25,104.9,-5.8,-4.2
O=C1SC(SC(=Nc2ccccc2)Nc2ccccc2)C(=O)N1c1ccccc1 (stereo not drawn),1,1.91,138.1*,18.2,-4.5
Cc1nc2ccccc2cc1C(=O)N/N=C/c1ccccc1[N+](=O)[O-],1,1.25,97.5,4.4,-4.9
CCOC(=O)c1c(C)[nH]c(C(=O)Nc2ccc3c(c2)OCO3)c1C,0.8,7.76*,141.0*,164.0*,24.7
Cc1cc(C)c2c(N)c3ccccc3nc2n1,1.1,1.27,132.3*,-11.0,-8.2
SMILES,FLuc act counter,NF-kB neuron act,STAT1 act,APP 5'UTR act,FLuc inhib CS
O=C(Nc1ccc2c(c1)OCO2)c1ccncc1,1,1.46,105.6,10.9,1.2
CCOc1ccc2c(c1)sc(=NC(=O)C1CC1)n2C,0.6,2.98,150.2*,56.3,37.4
CCOC(=O)CSc1nc2ccsc2c(=O)[nH]1,1,0.96,96.8,8.7,-2.8
COc1cccc(NC(=S)NN=C2CCCCCC2)c1,0.8,3.33*,103.9,25.0,24.2
CCCn1c(-c2cccnc2Cl)nc2cc(Cl)c(Cl)cc21,1,1.02,103.0,18.7,-1.3
CC(=O)Oc1ccc2c(=O)c(-c3nc4ccccc4s3)coc2c1,0.2,2.89,108.2,196.2*,79.7*
CCOc1ccc(-c2nc(-c3cccs3)c(CC(=O)O)s2)cc1OC,0.3,1.71,112.5,-7.5,68.5*
COc1c(O)ccc(/C=C(\C#N)c2nc3ccccc3[nH]2)c1[N+](=O)[O-],0.9,1.09,134.3*,87.8,5.0
COC(=O)c1ccc(N2CCCCC2)c(NS(=O)(=O)c2ccc(C)cc2)c1,1.1,0.95,98.3,2.8,-5.4
O=C(Nc1cccc(O)c1)C(=O)Nc1ccccn1,0.2,2.9,120.4,154.8*,83.8*
COc1ccc(C(=O)Nn2c(SCC(=O)NCc3ccccc3)nc3ccccc3c2=O)cc1,0.9,0.63,94.2,65.8,13.3
Cc1nnc2c3ccccc3c(-c3ccccc3)nn12,.,.,91.3,-5.7,.
CCN(CC)c1ccc(C=Nc2ccccc2C)c(O)c1,0.5,1.53,101.9,-8.0,53.4*
CCOc1ccccc1N(CC(=O)OC)S(=O)(=O)c1ccccc1,1.1,0.81,94.4,-0.1,-6.7
CN(N=Nc1ccc([N+](=O)[O-])cc1)c1ccccc1,0.9,2.76,139.2*,52.3,5.3
Cc1occc1-c1nnc(SCC(=O)N(C)C)o1,1,1.45,111.3,0.3,-1.5
COc1ccc(CCNC(=O)Cc2nn(C)c(=O)c3ccccc23)cc1OC,1.1,0.89,87.4,4.9,-8.1
O=C(c1ccc(Cl)s1)N1CCOCC1,1.1,1.1,90.3,3.0,-5.4
Cc1nn(-c2nc3ccccc3s2)c(N)c1-c1ccccc1,0.5,7.63*,143.1*,121.9,52.2*
Cc1cc(C(=O)CSc2nnc(-c3cccc(F)c3)n2N)c(C)n1Cc1ccc2c(c1)OCO2,1,0.79,87.7,8.3,-2.9
CCCCCCSc1nsc(NC(C)=O)n1,1.1,2.61,129.9*,25.9,-9.2
COc1ccc(-c2csc(N3C(=O)C4C5c6ccccc6C(c6ccccc65)[C@@H]4C3=O)n2)cc1 (stereo partly drawn),1.1,0.97,101.5,-18.0,-7.2
C#CCSc1nnc(-c2ccc(C)cc2)o1,0.4,3.72*,128.8*,92.8,55.5*
O=C(Nc1ccc2c(c1)OCO2)C1CCCN(c2nc3ccccc3s2)C1 (stereo not drawn),1,1.22,128.6*,9.4,2.4
CC(C)N=C1NN=C(c2cccs2)CS1,0.7,3.5*,134.2*,103.3,31.3
Clc1ccc(-c2nnc(-c3ccccc3)c(N3CCSCC3)n2)cc1,1.1,1.22,102.0,9.8,-5.1
COc1ccc(/C=N/NC(=O)c2ccc(CN3C(=O)c4cccc5cccc3c45)cc2)cc1O,1,0.86,91.8,-0.2,-3.2
CCOc1ccc(N2C(=O)CC(n3nc(C)cc3C)C2=O)cc1 (stereo not drawn),1.1,1.07,96.9,-1.5,-12.0

# Source: PubChem BioAssay (several laboratories)
